# Experimental data published in article PMC6178240 (Molecular Therapy. Nucleic Acids, 2018).
# Where two headings read alike, the source gives them in different places.
# How the values were obtained:
# PIK3CB protein [1] = assay: PIK3CB protein level by western blot in U87MG cells; assay type: cell-based, human; settings: 72-hr treatment, normalized with GAPDH
# [2] = system: orthotopic U87MG-Luc glioblastoma; assay: In vivo anti-tumor effects; design: species or system nude mice; settings: 12 times over a 24-hr interval, after 12 days; for tumor growth (luminescence intensity) versus saline: 1 nmol/20 g i.v., n = 5 per group
# Procedure, shortened: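 U87MG-Luc cells (3 × 10⁵ in 3 μL ice-cold PBS) were implanted stereotaxically into BALB/c nude mice (2 mm right of bregma, 3 mm deep). Dosing began once IVIS detected tumours. Twenty mice were randomised into 4 groups (2 male, 3 female each). Groups were saline, scrambled 1 nmol/20 g, or test 0.5 or 1 nmol/20 g, i.v. 12 times at 24-hr intervals. IVIS luminescence was read on days 0, 7 and 12, then excised brains were imaged.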
# [3] = system: orthotopic U87MG-Luc glioblastoma; assay: Survival monitoring assay; assay type: in vivo, nude mice; settings: 3 nmol/20 g mixed with Gelofusine (4 mg/20 g) i.v. at 48-hr interval; for median survival time: n = 5
# Procedure, shortened: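 Fifteen orthotopic U87MG-Luc nude mice were randomised into 3 groups (2 male, 3 female each). Each received saline, scrambled conjugate or test conjugate (3 nmol/20 g) i.v. every 48 hr, all mixed with Gelofusine (4 mg/20 g). Body weight was recorded daily and IVIS luminescence on days 0, 7 and 28. Mice were sacrificed at 40% loss of primary body weight.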
# U87MG cells [4] = assay: Cellular uptake by flow cytometry; assay type: cell-based, human
# Procedure, shortened: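 U87MG cells were exposed to Cy5-labelled conjugate at 100, 200, 400 or 600 nM, or Cy5-labelled comparators at 600 nM, in Opti-MEM for 12 hr at 37°C. Cells were trypsinised, washed twice in PBS, resuspended, and Cy5 was read by flow cytometry. Receptor blocking used pre-treatment with excess unconjugated biRGD peptide.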
# [5] = system: orthotopic U87MG-Luc glioblastoma; assay: Immunofluorescence analysis of frozen brain sections; assay type: in vivo, nude mice; settings: 1 nmol/20 g i.v., confocal
# Procedure, shortened: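 Orthotopic U87MG-Luc nude mice received a single i.v. dose of Cy5-labelled siRNA (1 nmol/20 g). Brains taken from the imaging study were frozen at –80°C and sectioned. Sections were stained for CD31 (vessels) and with DAPI, then imaged by confocal microscopy (Cy5 ex 640 nm, em 680 nm). Normal brain served as comparison.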
# HeLa cells = assay: Cellular uptake by flow cytometry; assay type: cell-based; settings: HeLa (αvβ3-negative), 600 nM, Opti-MEM, 12 h, 37°C, Cy5 flow cytometry
# [6] = system: orthotopic U87MG-Luc glioblastoma; assay: In vivo distribution assay; design: species or system nude mice
# Procedure, shortened: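 Orthotopic U87MG-Luc nude mice received a single i.v. dose (1 nmol/20 g) of Cy5-labelled conjugate, conjugate plus Gelofusine (4 mg/20 g), unconjugated Cy5-siRNA, or monovalent comparator. Whole-body IVIS Cy5 imaging (ex 640 nm, em 680 nm) was done at 12, 24, 36 and 48 hr. At 24 hr some mice were sacrificed and their tumours and major organs imaged ex vivo.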
# U87MG cells [7] = assay: Confocal fluorescence microscopy of intracellular distribution; assay type: cell-based, human; settings: for intracellular distribution (Cy5, confocal): Opti-MEM
# Procedure, shortened: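 U87MG cells were exposed to Cy5-labelled molecules at 600 nM in Opti-MEM for 12 hr at 37°C, with or without prior blocking using excess biRGD peptide. Cells were PBS-washed, fixed in 4% paraformaldehyde for 15 min at room temperature, stained with anti-TGN46 and an Alexa Fluor 488 secondary, then imaged by confocal microscopy.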
# kidneys = assay: Histopathological evaluation of kidneys; assay type: in vivo, nude mice; settings: 1 nmol/20 g i.v., 12 times over a 24-hr interval, H&E
# Procedure, shortened: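 Kidneys from orthotopic U87MG-Luc nude mice dosed i.v. 12 times at 24-hr intervals were used. Tissues were fixed at once in 4% paraformaldehyde, paraffin-embedded, cut into 5-μm sections and stained with H&E for histology.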
# [8] = Hepatotoxicity, serum ALT; design: species or system nude mice; settings: serum from in vivo anti-tumor assay
# Procedure, shortened: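 Serum came from orthotopic U87MG-Luc nude mice in the anti-tumour study. Dosing was saline, scrambled conjugate 1 nmol/20 g, or test conjugate 0.5 or 1 nmol/20 g, given i.v. 12 times at 24-hr intervals. Serum was collected after sacrifice on day 12. ALT was measured on an automated chemistry analyser following the manufacturer's instructions.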
# Serum stability assay = assay type: in vitro ADME; settings: 5 μL 20 μM mixed with 5 μL mouse serum, 37°C, 1.2% agarose gel
# PIK3CB protein [9] = assay type: in vivo, human
# U87MG cells [10] = assay: Transwell migration assay; assay type: cell-based, human; settings: 100-600 nM, 48-hr treatment, Matrigel-coated 8-μm inserts, migration 24 hr
# Procedure, shortened: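 U87MG cells were exposed to test conjugate (100–600 nM) or scrambled conjugate (600 nM) in serum-free Opti-MEM for 24 hr, then held 48 hr with 10% serum. Cells (5 × 10⁴ in serum-free DMEM) were placed on Matrigel-coated (2 mg/mL) 8-μm inserts, with 10% FBS DMEM below, and allowed to migrate 24 hr. Crystal-violet-stained cells were counted in five random fields.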
# [11] = Immunogenicity evaluation, serum cytokines by ELISA; assay type: in vivo, BALB/c mice; settings: 5nmol/20 g single injection, serum at 6hr
# Procedure, shortened: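 Immunocompetent BALB/c mice (4–6 weeks, ~20 g) got a single injection of saline or test conjugate (5 nmol/20 g), alone or mixed with Gelofusine (4 mg/20 g). Serum was collected at 6 hr, and IL-6, IFN-β and TNF-α were measured by ELISA kit.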
# PIK3CB mRNA [12] = assay: PIK3CB mRNA level by qRT-PCR in U87MG cells; assay type: cell-based, human; settings: no transfection agent, 48 hr, normalized with GAPDH
# U87MG cells [13] = assay: Cell apoptosis analysis, Annexin V-FITC/PI flow cytometry; assay type: cell-based, human; settings: 72 hr post-treatment
# Procedure, shortened: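 U87MG cells attached 24 hr, then exposed to the test conjugate (100, 200, 400 or 600 nM) or scrambled conjugate (600 nM) in serum-free Opti-MEM for 24 hr; untreated control. 10% serum was then added and cells held 72 hr. Apoptosis was measured by Annexin V-FITC/PI staining per kit and read on a flow cytometer as apoptosis rate.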
# PIK3CB mRNA [14] = assay: In vivo silencing, PIK3CB mRNA in tumor by qRT-PCR; design: species or system human; settings: versus saline and biRGD-siNC
# [15] = system: orthotopic U87MG-Luc glioblastoma; assay: ki67 staining and TUNEL assay of tumor sections; assay type: in vivo, nude mice
# Procedure, shortened: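 Tumours from the anti-tumour study were used (saline, scrambled 1 nmol/20 g, or test 0.5 or 1 nmol/20 g, i.v. 12 times at 24-hr intervals). They were fixed in 4% paraformaldehyde, paraffin-embedded and cut into 5-μm sections. Sections were stained by Ki67 immunohistochemistry and TUNEL kit. Results were expressed as Ki67-positive/total cells and apoptotic index (TUNEL-positive/total cells).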
# [16] = 0.5 nmol/20 g i.v. x12, versus saline and biRGD-siNC
# [17] = 1 nmol/20 g i.v. x12, versus saline and biRGD-siNC
substance,measurement,setting,value
"[cyclo(Arg-Gly-Asp-D-Phe-Lys)-Ahx]2-Glu-PEG-MAL (bicyclic or more) [biRGD-siNC, reference compound]","PIK3CB protein level, remaining amount",PIK3CB protein [1]; 600 nM,almost no effect
same,tumor growth (luminescence intensity) versus saline,[2],no significant difference
same,course of body weight,[3],rapid decrease in body weight
same,median survival time,[3],23 days
[cyclo(Arg-Gly-Asp-D-Phe-Lys)-Ahx]2-Glu-PEG-MAL (bicyclic or more) [biRGD-siNC-Cy5],uptake after blocking integrin αvβ3 receptors,"U87MG cells [4]; U87MG pre-treated with 1 μM unconjugated biRGD peptide, 37°C, 1 hr",inhibited
same,uptake relative to cRGD-siNC-Cy5,"U87MG cells [4]; U87MG, 600 nM, 12 hr, Cy5 flow cytometry",approximately twice
same,cellular uptake,"U87MG cells [4]; U87MG, 100 to 600 nM, Opti-MEM, 12 hr, 37°C, Cy5 flow cytometry",enhanced cellular uptake that increased progressively
same,saturation of uptake,"U87MG cells [4]; U87MG, tested range 100 to 600 nM",No evidence of saturation of uptake
same,Cy5 signal in sections of GBM-bearing brain tissues,[5]; CD31 staining,significantly higher
same,Cy5 signal in sections of normal brain tissues,[5],little
same,cellular uptake,HeLa cells,no uptake
same,time of peak Cy5 fluorescence intensity of orthotopic GBM,"[6]; 1 nmol/20 g i.v. single dose, IVIS",24 h
same,Cy5 fluorescence within the tumor and kidneys,"[6]; 1 nmol/20 g i.v. single dose, IVIS at 12, 24, and 36 hr",high red Cy5 fluorescent expressions
same,"presence in other main organs (heart, spleen, and lung), ex vivo","[6]; 1 nmol/20 g i.v., organs excised at 24 hr",not found
same,ex vivo targeting of GBM-bearing brain tissue,"[6]; 1 nmol/20 g i.v., organs excised at 24 hr, ex vivo Cy5 imaging",specifically target the GBM-bearing brain tissue
same,intracellular distribution after pre-treating with excess biRGD peptide,U87MG cells [7]; U87MG blocked with biRGD (1 μM),inhibited
same,"intracellular distribution (Cy5, confocal)","U87MG cells [7]; U87MG, 600 nM",substantial uptake and wide distribution in the cell
same,subcellular localization versus trans-Golgi marker TGN46,"U87MG cells [7]; U87MG, 600 nM, anti-TGN46/Alexa Fluor 488",substantial overlap with TGN46 protein
[cyclo(Arg-Gly-Asp-D-Phe-Lys)-Ahx]2-Glu-PEG-MAL (bicyclic or more) [biRGD-siPIK3CB],pathological sections of kidneys versus saline,kidneys,mild pathological changes in kidneys
same,ALT level in the serum versus saline,[8]; mixed with Gelofusine,no statistically meaningful difference
same,ALT level in the serum versus saline,[8]; Aeroset Chemistry Analyzer,no statistically meaningful difference
same,degradation in mouse serum at 96 hr,Serum stability assay; 96 hr,low degradation
same,"PIK3CB protein level, remaining amount",PIK3CB protein [1]; 400 nM,about 70%
same,"PIK3CB protein level, remaining amount",PIK3CB protein [1]; 600 nM,about 60%
same,PIK3CB protein level in tumor (immunohistochemistry),PIK3CB protein [9]; 0.5 nmol/20 g i.v. x12,remarkably low
same,PIK3CB protein level in tumor (immunohistochemistry),PIK3CB protein [9]; 1 nmol/20 g i.v. x12,remarkably low
same,PIK3CB protein level in tumor (western blot),PIK3CB protein [9]; 1 nmol/20 g i.v. x12,significantly decreased
same,tumor growth (luminescence intensity) versus saline and biRGD-siNC,[2]; 0.5 nmol/20 g i.v.,no significance
same,tumor growth (luminescence intensity) versus saline,[2],significant tumor growth inhibition
same,course of body weight,[3],steady
same,median survival time,[3],26 days
same,U87MG cell invasion (transwell migration),U87MG cells [10],significantly inhibit
same,IFN-β level of the serum versus saline,[11],no significant difference
same,IL-6 level of the serum versus saline,[11],no significant difference
same,TNF-α level of the serum versus saline,[11],no significant difference
same,"PIK3CB mRNA level, remaining amount",PIK3CB mRNA [12]; 400 nM,about 60%
same,"PIK3CB mRNA level, remaining amount",PIK3CB mRNA [12]; 600 nM,~50%
same,apoptosis rate,U87MG cells [13]; 400 nM,15.14%
same,apoptosis rate,U87MG cells [13]; 600 nM,20.76%
same,PIK3CB mRNA expression in tumor,"PIK3CB mRNA [14]; 0.5 nmol/20 g i.v. x12, qRT-PCR",obviously low expression
same,PIK3CB mRNA expression in tumor,"PIK3CB mRNA [14]; 1 nmol/20 g i.v. x12, qRT-PCR",obviously low expression
same,apoptotic tumor cells (TUNEL),[15]; [16],obviously higher number
same,proliferative cells in tumors (ki67),[15]; [16],obviously decreased
same,apoptotic tumor cells (TUNEL),[15]; [17],obviously higher number
same,proliferative cells in tumors (ki67),[15]; [17],obviously decreased
same,"number of apoptotic tumor cells, 1 nmol/20 g group relative to 0.5 nmol/20 g group",[15]; TUNEL,about twice
"cyclo(Arg-Gly-Asp-D-Phe-Lys) (head to tail) [cRGD-siNC-Cy5, reference compound]","intracellular distribution (Cy5, confocal)","U87MG cells [7]; U87MG, 600 nM",substantial uptake and wide distribution in the cell
"siPIK3CB: sense 5′-AC(mC)(mU)G(mU)GGAUACUCAU(mU)A(mA)dTdT-3′, antisense 5′-U(mU)AA(mU)GAGUAUCCA(mC)AG(mG)(mU)dTdT-3′",incubation time in mouse serum after which degraded,Serum stability assay; 0-96 hr,48 h
